This note sets out measurements from ChEMBL document CHEMBL4715918, “Syntheses and evaluation of acridone-naphthalimide derivatives for regulating oncogene PDGFR-β expression” (Bioorg Med Chem, 2021).

One may read the Kd as the equilibrium constant for the complex coming apart. Lower therefore signals a tighter complex. Broadly, the IC50 is the point on the concentration scale where inhibition reaches its midpoint.

Series [1] in a line: Binding affinity to FAM-labeled 5'-biotin-d [GCGTCCACCCTCCCTGCCCCGCCGCCCCCCCITCTCCCAGC]-3' i-motif DNA (unknown origin) by microscale thermophoresis assay. The method, boiled down: (§1)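 Microscale thermophoresis with DNA held constant at 1 µM. Compound serially diluted 3:4 from 10 µM over 12 points. Samples run in standard glass capillaries with LED and laser power both at 20%. KD derived by fitting.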
(In MST a laser heats a spot of the sample, and binding alters the fluorescence response.)

Series [2] concerns the target Quadruplex DNA. The series is described as follows: Binding affinity to FAM-labeled 5'-biotin-d [GCTGGGAGAAGGGGGGGCGGCGGGGCAGGGAGGGTGGACGC]-3' G4-quadruplex DNA (unknown origin) by microscale thermophoresis assay. It counts as nucleic-acid assay. The method in brief:
as §1

The nature of series [3]: Binding affinity to 5'-biotin-d [GCGTCCACCCTCCCTGCCCCGCCGCCCCCCCITCTCCCAGC]-3' i-motif DNA (unknown origin) assessed as decrease in positive peak by CD spectroscopy. The note with it: dose 2-10 equiv. The method, boiled down: (§2)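 CD spectra: oligomers at 2 μM final, in BPES pH 5.5 (i-motif) or Tris-HCl pH 7.4 (G-quadruplex). Samples were annealed (95 °C 5 min, slow cool, 4 °C overnight), then titrated with increasing compound. Spectra were recorded at 25 °C over 230–330 nm in a 1 mm cuvette, buffer-subtracted, averaged and smoothed.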

In series [4] the test system is Quadruplex DNA. The series is described as follows: Binding affinity to 5'-biotin-d [GCTGGGAGAAGGGGGGGCGGCGGGGCAGGGAGGGTGGACGC]-3' G4-quadruplex DNA (unknown origin) assessed as decrease in positive peak by CD spectroscopy. It counts as nucleic-acid assay. The note with it: dose 2-10 equiv. The method, boiled down:
as §2

Series [5] has as its system MCF7. The series is described as follows: Binding affinity to wild type PDGFRbeta promoter (unknown origin) in human MCF7 cells after 48 hrs by dual luciferase reporter assay. In kind it is cell-based. The method in brief: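 MCF-7 cells were transfected with 200 ng psiCHECK2 plasmid carrying the wild-type PDGFR-β promoter. After 4 h, compound was added at various concentrations and cells were incubated 48 h at 37 °C. Cells were washed with cold PBS and dual-luciferase signals read for 10 s. Renilla activity was normalised to firefly.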

Series [6] deals with MCF7. The series is described as follows: Cytotoxicity against human MCF7 cells assessed as reduction in cell viability after 48 hrs by MTT assay. In kind it is functional, cell-based. The note with it: MCF7, 48 h. The method, boiled down:
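MTT assay: cells seeded at 5.0 × 10³/well, grown 12 h, then exposed to graded compound concentrations for 48 h at 37 °C/5% CO2. 2.5 mg/mL MTT was added for 4 h, formazan dissolved in DMSO, and absorbance read at 570 nm. Each dose in triplicate; IC50 from percent survival versus negative control.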
For orientation: Tetrazolium assays rely on reduction of a dye to a coloured formazan, in cell work by metabolically active cells.

In series [7] the test system is MCF7. The series is described as follows: Cytotoxicity against human MCF7 cells assessed as reduction in cell viability after 48 hrs by xcCELLigence RTCA analysis. It counts as functional, cell-based. The note with it: MCF7, 48 h. The method, boiled down: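 xCELLigence RTCA: MCF-7 cells were cultured on E-plates about 16 h, then treated with 0.625, 1.25, 2.5 μM compound or DMSO. Impedance was monitored for 90 h.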

In series [8] the test system is MCF7. The series is described as follows: Antiinvasive activity in human MCF7 cells assessed as reduction in cell migration by microscopic method. The note with it: dose […], time 24-48 hrs. It counts as functional, cell-based. The method, boiled down:
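Scratch assay: MCF-7 seeded 300,000 cells/well, grown 24 h at 37 °C/5% CO2, then a cross-shaped scrape was made through the monolayer with a pipet tip. Cells were exposed to 5, 2.5, 1.25, 0.625, 0.3125 μM compound or DMSO control. Wounded areas were photographed by microscopy at 0, 24 and 48 h.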

The subject of series [9] is MCF7. The series is described as follows: Induction apoptosis in human MCF7 cells incubated for 24 hrs by Annexin-FTTC/PI staining based flow cytometric analysis. In kind it is functional, cell-based. The note with it: dose 1.25-5 µM. For orientation: Flow cytometry measures light scatter and fluorescence of single cells or particles in a stream.
For series [10], the system named is MCF7. The series is described as follows: Induction of cell cycle arrest in human MCF7 cells assessed as accumulation at G0/G1 phase at 0.625 to 10 uM after 48 hrs by propidium iodide staining based flow cytometric analysis (reference value: 75.7%). The note with it: dose 0.625-10 µM. It counts as functional. The method, boiled down:
(§3)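 MCF-7 cells, 2 × 10^5/well, were pre-grown 12 h, then treated with 10, 5, 2.5, 1.25, 0.625 μM compound or DMSO. Cells were fixed in 75% ethanol at −20 °C overnight. Staining was 50 μg/mL PI with RNase A, 30 min at room temperature in the dark. Flow cytometry collected 10,000 events; phase distribution was determined.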

Series [11] concerns MCF7. The series is described as follows: Induction of cell cycle arrest in human MCF7 cells assessed as accumulation at G2/M phase after 48 hrs by propidium iodide staining based flow cytometric analysis. It counts as functional. The note with it: dose 0.625-10 µM. The method, boiled down: as §3
The test system of series [12] is MCF7. The series is described as follows: Antitumour activity against human MCF7 cells xenografted in ip dosed nude BALB/c mouse assessed as tumour growth inhibition administered for 34 days. It counts as functional, organism-based. The note with it: dose 2.5-10 mg/kg, time 34.0 day.
The test system of series [13] is MCF7. The series is described as follows: Antitumour activity against human MCF7 cells xenografted in nude BALB/c mouse assessed as tumour volume at 5 mg/kg, ip administered for 34 days (reference value: 1530 mm3). It counts as functional. The note with it: time 34 day.
The nature of series [14]: Toxicity in nude BALB/c mouse xenografted with human MCF7 cells assessed as liver weight at 2.5 to 10 mg/kg, ip administered for 34 days. In kind it is organism-based. The note with it: in vivo, 816 h, dose 2.5-10 mg/kg, time 34 day. The method, boiled down:
(§4)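 Nude BALB/c females bearing subcutaneous MCF-7 xenografts were dosed ip once daily for 34 days at 2.5, 5.0 or 10 mg/kg, with saline vehicle (100 µL) as control. Body weight was recorded every 2 days. After euthanasia by cervical dislocation, heart, liver, spleen and kidney were removed and weighed.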

Series [15] is described as follows: Toxicity in nude BALB/c mouse xenografted with human MCF7 cells assessed as lung weight at 2.5 to 10 mg/kg, ip administered for 34 days. The note with it: in vivo, 816 h, dose 2.5-10 mg/kg, time 34 day. It counts as organism-based.
A short description of series [16]: Toxicity in nude BALB/c mouse xenografted with human MCF7 cells assessed as kidney weight at 2.5 to 10 mg/kg, ip administered for 34 days. The note with it: in vivo, 816 h, dose 2.5-10 mg/kg, time 34 day. In kind it is organism-based. The method in brief:
as §4

Series [17] has as its system MCF7. The series is described as follows: Induction apoptosis in human MCF7 cells assessed as viable cells at 2.5 uM incubated for 24 hrs by Annexin-FTTC/PI staining based flow cytometric analysis (reference value: 99.7%). It counts as functional. The note with it: read-out: Activity.
For series [18], the system named is MCF7. The series is described as follows: Induction apoptosis in human MCF7 cells assessed as viable cells at 5 uM incubated for 24 hrs by Annexin-FTTC/PI staining based flow cytometric analysis (reference value: 99.7%). It counts as functional. The note with it: read-out: Activity.
In series [19] the test system is MCF7. The series is described as follows: Induction apoptosis in human MCF7 cells assessed as early apoptotic cells at 1.25 uM incubated for 24 hrs by Annexin-FTTC/PI staining based flow cytometric analysis (reference value: 0.28%). In kind it is functional.
Series [20] relates to MCF7. The series is described as follows: Induction apoptosis in human MCF7 cells assessed as early apoptotic cells at 5 uM incubated for 24 hrs by Annexin-FTTC/PI staining based flow cytometric analysis (reference value: 0.28%). It counts as functional.
Series [21] relates to MCF7. The series is described as follows: Induction apoptosis in human MCF7 cells assessed as late apoptotic cells at 1.25 uM incubated for 24 hrs by Annexin-FTTC/PI staining based flow cytometric analysis (reference value: 0%). In kind it is functional.
The test system of series [22] is MCF7. The series is described as follows: Induction apoptosis in human MCF7 cells assessed as necrotic cells at 1.25 uM incubated for 24 hrs by Annexin-FTTC/PI staining based flow cytometric analysis (reference value: 0.11%). In kind it is functional.
Series [23] has as its system MCF7. The series is described as follows: Induction apoptosis in human MCF7 cells assessed as necrotic cells at 2.5 uM incubated for 24 hrs by Annexin-FTTC/PI staining based flow cytometric analysis (reference value: 0.11%). It counts as functional.
Series [24] relates to MCF7. The series is described as follows: Induction apoptosis in human MCF7 cells assessed as necrotic cells at 5 uM incubated for 24 hrs by Annexin-FTTC/PI staining based flow cytometric analysis (reference value: 0.11%). In kind it is functional.

Regarding `Cc1ccc2c(c1)c(=O)c1cc(C(=O)NCCCN(C)CCCN3C(=O)c4cccc5c(N6CCN(C)CC6)ccc(c45)C3=O)ccc1n2-c1ccc(C(=O)NCCCN(C)CCCN2C(=O)c3cccc4c(N5CCN(C)CC5)ccc(c34)C2=O)cc1`, the Kd in [1] was found to be 4.52 µM; at Quadruplex DNA [2], 6.11 µM. The Activity result is “Dose-dependent effect” in [3]; “Dose-dependent effect” in the series with Quadruplex DNA [4]; “Dose-dependent effect” with MCF7 [5]; “Dose-dependent effect” with MCF7 [8]; “Dose-dependent effect” in the series on MCF7 [9]; 48.1% in the series on MCF7 [10]. The Activity entry in the series with MCF7 [11] was “Dose-dependent effect”; in the series on MCF7 [12], “Dose-dependent effect”; in the series with MCF7 [13], 780 mm3; in [14], “Non-Toxic”; in [15], “Non-Toxic”; in [16], “Non-Toxic”. For the same compound, the Activity in the series on MCF7 [19] stood at 7.38%; with MCF7 [20], 33.5%; in the series on MCF7 [21], 0.8%; in the series with MCF7 [22], 0.43%; in the series with MCF7 [23], 0.49%; with MCF7 [24], 2.42%. The IC50 is 4.69 µM in the series with MCF7 [6] and 2.74 µM in the series with MCF7 [7]. Further, the viability at 2.5 µM in the series on MCF7 [17] is 71.4%. For the same compound, the viability at 5 µM in the series with MCF7 [18] worked out at 13%.
